Experimental findings from ChEMBL document CHEMBL1144182, “Antimicrobial and cytotoxic arylazoenamines. Part III: antiviral activity of selected classes of arylazoenamines” (Bioorg Med Chem, 2008) are described below.

Data set [1] can be described thus: Cytotoxicity against mock-infected human MT4 cells assessed as reduction in cell viability after 96 hrs by MTT assay. It is filed as cell-based. In outline: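 Exponentially growing MT-4 cells seeded at 1 × 10^5 cells/mL in RPMI-1640 with 10% FCS, penicillin and streptomycin, with or without serial compound dilutions. Incubated at 37 °C, 5% CO2; viability read by MTT after 96 h. CC50 is the concentration reducing mock-infected cell viability by 50%.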
For orientation: Tetrazolium dyes change colour on reduction, which living cells bring about.

The subject of data set [2] is Bovine viral diarrhea virus 1. The experiment in a line: Antiviral activity against BVDV infected in MDBK cells assessed as protection against virus-induced cytopathogenicity after 4 days by MTT assay. Particulars: Bovine viral diarrhea virus isolates and strains, 96 h. It is filed as functional, organism-based. Summed up: (§1)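 MDBK (BVDV) or BHK-21 (YFV) cells were seeded at 3 × 10^4 or 5 × 10^4 cells/well respectively and grown overnight to confluent monolayers at 37 °C in 5% CO2. Monolayers were infected at m.o.i. 0.01 in serum-free medium. After 1 h, MEM Earle's with 1% FCS was added, with or without serial compound dilutions. After 3–4 days at 37 °C, viability was read by MTT. EC50 was taken as 50% protection from virus-induced cytopathogenicity.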
(Protection from cytopathic effect is a common read-out in antiviral testing.)

Data set [3] relates to Poliovirus 1. Briefly: Antiviral activity against Sb1 virus infected in Vero76 cells assessed as reduction in virus plaque formation after 4 days by MTT assay. It is filed as functional, organism-based. Particulars: Enterovirus C, Sabin, Vero 76, 96 h.
In data set [4] the test system is Human immunodeficiency virus 1. The experiment in a line: Antiviral activity against HIV1 infected in MT4 cells assessed as virus-induced cytopathogenicity after 4 days. It is filed as functional, organism-based.
Data set [5] has as its system Vesicular stomatitis virus. The experiment in a line: Antiviral activity against VSV infected in Vero76 cells assessed as reduction in virus plaque formation after 4 days by MTT assay. To be noted: Vero 76. Type of data set: functional, organism-based.
The subject of data set [6] is Human alphaherpesvirus 1. The experiment in a line: Antiviral activity against HSV1 infected in Vero76 cells assessed as reduction in virus plaque formation after 4 days by MTT assay. Type of data set: functional, organism-based. Particulars: Human alphaherpesvirus 1, Vero 76, 96 h.
A short description of data set [7]: Cytotoxicity against mock-infected BHK cells assessed as reduction in cell viability after 96 hrs by MTT assay. It is filed as cell-based, Mesocricetus auratus. To be noted: hamster. In outline:
(§2)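 Cytotoxicity run in parallel with the antiviral assays. MDBK seeded at 6 × 10^5 and BHK at 1 × 10^6 cells/mL in maintenance medium with or without serial compound dilutions. Incubated 48–96 h at 37 °C, 5% CO2, then viability read by MTT. CC50 is the concentration reducing mock-infected cell viability by 50%.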

Data set [8] relates to Yellow fever virus. Briefly: Antiviral activity against YFV infected in BHK21 cells assessed as protection against virus-induced cytopathogenicity after 4 days by MTT assay. It is filed as functional, organism-based. To be noted: BHK-21, 96 h. In outline: as §1
The test system of data set [9] is Vaccinia virus. Briefly: Antiviral activity against VV infected in Vero76 cells assessed as reduction in virus plaque formation after 4 days by MTT assay. Type of data set: functional, organism-based. To be noted: Orthopoxvirus vaccinia; Vero 76.
In data set [10] the test system is Respiratory syncytial virus. Briefly: Antiviral activity against RSV infected in Vero76 cells assessed as reduction in virus plaque formation after 4 days by MTT assay. It is filed as functional, organism-based. Particulars: human respiratory syncytial virus, Vero 76, 96 h.
Data set [11] can be described thus: Cytotoxicity against mock-infected MDBK cells assessed as reduction in cell viability after 96 hrs by MTT assay. It is filed as cell-based, Bos taurus. To be noted: cattle. In outline:
as §2

A short description of data set [12]: Cytotoxicity against mock-infected african green monkey Vero76 cells assessed as reduction in cell viability after 96 hrs by MTT assay. Type of data set: cell-based, Vero. Particulars: chlorocebus sabaeus.
The subject of data set [13] is Coxsackievirus B2. Briefly: Antiviral activity against CVB2 infected in Vero76 cells assessed as reduction in virus plaque formation after 4 days by MTT assay. To be noted: Enterovirus B, Vero 76, 96 h. Type of data set: functional, organism-based.

Active and inactive are the calls of the source. The rule behind the calls is not given here.

Broadly, the CC50 is the concentration giving 50% cytotoxicity. As a reminder, the EC50 is the concentration giving half of the maximal effect.

For `FC(F)(F)c1cc(/N=N\C2=C3CCCCN3CCC2)ccc1Br`, the half-maximal cytotoxic concentration (CC50) at 96 h is 34 µM in data set [1], above 100 µM in [7], above 100 µM in data set [11] and 100 µM in [12]. Also, the EC50 in data set [2] was 61 µM; in data set [3] it was 25 µM; in data set [6], 25 µM; in data set [8], 80 µM; in data set [10], above 100 µM; in data set [13] it was 42 µM. Also, the outcome in data set [4], in data set [5] and in [9] was inactive.

Turning to `CN1CCC/C1=C\N=N\c1ccc(F)c(C(F)(F)F)c1`, the CC50 at 96 h in [1] was 11 µM; in data set [7] it was 41 µM; in data set [11] it was above 100 µM; in data set [12], above 100 µM. The half-maximal effective concentration (EC50) is 100 µM in [2]; above 100 µM in data set [3]; 60 µM in data set [6]; above 41 µM in data set [8]; above 100 µM in data set [10]; 71 µM in data set [13]. Further, the outcome in data set [4], in data set [5] and in [9] was inactive.

For `CN1CCC/C1=C\N=N\c1ccc(Cl)c(Cl)c1`, the CC50 at 96 h in data set [1] came to 39 µM; in data set [7] it was 23 µM; in data set [11], 90 µM; in data set [12], 100 µM. Also, the 50% effective concentration (EC50) in [2] was 16 µM; in data set [3], 53 µM; in data set [6], 40 µM; in data set [8], above 23 µM; in [10], above 100 µM; in data set [13] it was above 100 µM. Moreover, the result in data set [4], in data set [5] and in data set [9] was inactive.

Take `C(=C\N1CCCCC1)/N=N/c1ccccc1`: the CC50 at 96 h came to 2 µM in data set [1], 67 µM in [7], 7 µM in data set [11] and 15 µM in data set [12]. Moreover, the 50% effective concentration (EC50) in data set [2] is above 7 µM; in [3], above 15 µM; in data set [8], 23 µM; in [10], above 15 µM; in [13], 7 µM. Besides, the outcome in data set [4], in [5] and in data set [9] was inactive.

For `FC(F)(F)c1cc(/N=N\C2=C3CCCCN3CCC2)cc(C(F)(F)F)c1`, the CC50 at 96 h in data set [1] was 34 µM; in data set [7], 19 µM; in data set [11] it was 31 µM; in data set [12] it was 100 µM. For the same compound, the concentration giving a half-maximal response (EC50) in data set [2] is above 31 µM; in [3], above 100 µM; in data set [8], above 19 µM; in data set [10], above 100 µM; in [13], 41 µM. The outcome in data set [4], in [5] and in data set [9] was inactive.

For `CN1C=C(/N=N/c2cc(C(F)(F)F)cc(C(F)(F)F)c2)CCC1`, the CC50 at 96 h in data set [1] is above 100 µM; in data set [7] it was 82 µM; in data set [11], 64 µM; in [12], above 100 µM. Also, the EC50 in [2] is above 64 µM; in data set [3], above 100 µM; in [8], above 82 µM; in data set [10] it was above 100 µM; in data set [13], above 100 µM. The outcome in data set [4], in data set [5] and in data set [9] was inactive.

As for `CN1C=C(/N=N/c2ccc(Br)c(C(F)(F)F)c2)CCC1`, the cytotoxic concentration (CC50) at 96 h in data set [1] was 50 µM; in data set [7], above 100 µM; in data set [11] it was above 100 µM; in [12], 80 µM. In addition, the concentration giving a half-maximal response (EC50) is 40 µM in [2]; above 80 µM in data set [3]; above 100 µM in [8]; above 80 µM in data set [10]; 40 µM in [13]. In addition, the result in [4], in data set [5] and in [9] was inactive.

For `C(=C\N1CCCC1)/N=N/c1ccccc1`, the CC50 at 96 h in data set [1] is 8 µM; in data set [7] it was 82 µM; in data set [11], 63 µM; in [12], 70 µM. The EC50 in [2] was above 63 µM; in data set [3], above 70 µM; in [8] it was above 82 µM; in data set [10], 30 µM; in data set [13] it was 4 µM. The result in data set [4], in data set [5] and in data set [9] was inactive.

For the compound `C(=C\N1CCN(c2ncccn2)CC1)/N=N/c1ccccc1`, the CC50 at 96 h was found to be 17 µM in data set [1], 100 µM in [7], 10 µM in [11] and 55 µM in [12]. Besides, the EC50 in data set [2] was above 10 µM; in data set [3], above 55 µM; in [8], above 100 µM; in data set [10] it was 5 µM; in data set [13] it was 0.9 µM. Further, the outcome in data set [4], in [5] and in [9] was inactive.

On to `FC(F)(F)c1cc(/N=N\C2=C3CCCN3CCC2)ccc1Cl`, for which the CC50 at 96 h came to 30 µM in data set [1], 51 µM in data set [7], 21 µM in [11] and 100 µM in data set [12]. The EC50 in data set [2] was above 21 µM; in data set [3], 12 µM; in data set [6], 33 µM; in [8], above 51 µM; in data set [10], above 100 µM; in [13], 9 µM. For the same compound, the result in [4], in data set [5] and in data set [9] was inactive.

For `CN1C=C(/N=N/c2ccc(F)c(C(F)(F)F)c2)CCC1`, the CC50 at 96 h in [1] is above 100 µM; in data set [7], 80 µM; in data set [11], above 100 µM; in data set [12], 70 µM. The EC50 in data set [2] was above 100 µM; in [3], above 70 µM; in data set [8], above 80 µM; in data set [10] it was above 70 µM; in data set [13], 35 µM. The outcome in data set [4], in data set [5] and in data set [9] was inactive.

In the case of `Clc1cccc(/N=N\C2=C3CCCCN3CCC2)c1`, the cytotoxic concentration (CC50) at 96 h in data set [1] is 16 µM; in [7], 46 µM; in [11] it was 20 µM; in data set [12], 60 µM. Moreover, the EC50 in data set [2] was above 20 µM; in data set [3] it was above 60 µM; in data set [8], above 46 µM; in data set [10], 18 µM; in [13] it was 22 µM. Also, the result in data set [4], in data set [5] and in data set [9] was inactive.

Turning to `Fc1ccc(N2CCN(/C=C/N=N/c3ccccc3)CC2)cc1`, the CC50 at 96 h in [1] came out at 17 µM; in data set [7], 50 µM; in [11], 13 µM; in data set [12], 35 µM. Besides, the 50% effective concentration (EC50) is above 13 µM in data set [2]; above 35 µM in data set [3]; 20 µM in data set [8]; 9 µM in data set [10]; 5 µM in data set [13]. Also, the outcome in [4], in [5] and in data set [9] was inactive.

Take `C(=C\N1CCSCC1)/N=N/c1ccccc1`: the CC50 at 96 h in data set [1] is 19 µM; in data set [7], above 100 µM; in data set [11], 14 µM; in data set [12], 30 µM. The half-maximal effective concentration (EC50) in data set [2] is above 14 µM; in data set [3], above 30 µM; in data set [8] it was above 100 µM; in data set [10] it was above 30 µM; in [13], 6 µM. The outcome in data set [4], in data set [5] and in data set [9] was inactive.

As for `Fc1ccccc1N1CCN(/C=C/N=N/c2ccccc2)CC1`, the CC50 at 96 h in [1] stood at 32 µM; in data set [7], 62 µM; in [11], 10 µM; in [12], 34 µM. The half-maximal effective concentration (EC50) in [2] is above 10 µM; in [3], above 34 µM; in data set [8], above 62 µM; in data set [10] it was 6 µM; in [13], 6 µM. Moreover, the outcome in data set [4], in data set [5] and in [9] was inactive.
